Results on six molecules are retold here after ChEMBL document CHEMBL1154067, “Antiviral and cytotoxic activities of aminoarylazo compounds and aryltriazene derivatives” (Bioorg Med Chem, 2009).

Activity calls are given as the source filed them.

The test system of the first data set is Bovine viral diarrhea virus 1. Briefly: Antiviral activity against Bovine viral diarrhea virus infected in MDBK cells assessed as inhibition of virus-induced cytopathicity after 3 to 4 days by MTT assay. The following applies: Bovine viral diarrhea virus isolates and strains. The class given is functional, organism-based. (In general: Cytopathic effects are the visible damage that an infection or toxin causes in cultured cells.)
For `O=[N+]([O-])c1cccc(/N=N/Nc2ccccc2)c1`, the EC50 (commonly the midpoint of the concentration-response curve) came out at 19 µM.
Still for that read-out and setting: the result for `Cc1c(/N=N/c2ccccc2)ccc(NC[C@@H]2CCCN3CCCC[C@H]23)c1C` reads 2.5 µM; that for `CN(/N=N/c1ccccc1)c1ccccc1`, above 100 µM; that for `CN(/N=N/c1cccc([N+](=O)[O-])c1)c1ccccc1`, above 82 µM.
Same read-out and setting: the result for `O=[N+]([O-])c1cccc(/N=N/Nc2cccc([N+](=O)[O-])c2)c1` reads above 100 µM; that for `CN(C)CCCNc1ccc(/N=N/c2cc(F)ccc2F)cc1`, 9 µM.

Another data set relates to Vaccinia virus. The data set is described as follows: Antiviral activity against Vaccinia virus after 3 days by plaque reduction assay. The class given is functional, organism-based. Particulars: Orthopoxvirus vaccinia. On the technique in general: Plaque reduction counts the foci of infection that form in a cell layer.
Consider `O=[N+]([O-])c1cccc(/N=N/Nc2ccccc2)c1`, for which the outcome was inactive.
Same read-out and setting: to `Cc1c(/N=N/c2ccccc2)ccc(NC[C@@H]2CCCN3CCCC[C@H]23)c1C` belongs “inactive”; to `CN(/N=N/c1ccccc1)c1ccccc1`, “inactive”; to `CN(/N=N/c1cccc([N+](=O)[O-])c1)c1ccccc1`, “inactive”.
On the same count and under the same terms, the result for `O=[N+]([O-])c1cccc(/N=N/Nc2cccc([N+](=O)[O-])c2)c1` reads “inactive”; that for `CN(C)CCCNc1ccc(/N=N/c2cc(F)ccc2F)cc1`, “inactive”.

For another data set, the system named is Human immunodeficiency virus 1. The data set is described as follows: Antiviral activity against HIV1 infected in human MT4 cells assessed as inhibition of virus-induced cytopathicity after 4 days by MTT assay. The class given is functional, organism-based.
Conditions: not given
As to `O=[N+]([O-])c1cccc(/N=N/Nc2ccccc2)c1`, the inhibition entry was “inactive”.
Still for that read-out and setting: the result for `Cc1c(/N=N/c2ccccc2)ccc(NC[C@@H]2CCCN3CCCC[C@H]23)c1C` reads “inactive”.
In the case of `CN(/N=N/c1ccccc1)c1ccccc1`, the inhibition result was “inactive”.
Same read-out and setting: the result for `CN(/N=N/c1cccc([N+](=O)[O-])c1)c1ccccc1` reads “inactive”; that for `O=[N+]([O-])c1cccc(/N=N/Nc2cccc([N+](=O)[O-])c2)c1`, “inactive”.
Same read-out and setting: to `CN(C)CCCNc1ccc(/N=N/c2cc(F)ccc2F)cc1` belongs “inactive”.

System in another data set: not listed separately
Briefly: Cytotoxicity against MDBK cells after 48 to 96 hrs by MTT assay. The class given is cell-based, Bos taurus. The following applies: cattle, mdbk. The method, boiled down:
(§1)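 Mock-infected cells in maintenance medium, MDBK at 6 × 10^5 and BHK at 1 × 10^6 cells/mL initial density, with or without serial compound dilutions. Run in parallel with antiviral assays. Viability by MTT after 48–96 h at 37 °C, 5% CO2. CC50 = concentration reducing viability 50%.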
On the technique in general: Formazan colour is commonly taken as a measure of viable cells.
With `O=[N+]([O-])c1cccc(/N=N/Nc2ccccc2)c1`, the CC50 (in general, the concentration at which the toxic effect on the cells reaches its halfway point) came to 94 µM.
On the same count and under the same terms, the result for `Cc1c(/N=N/c2ccccc2)ccc(NC[C@@H]2CCCN3CCCC[C@H]23)c1C` reads 48 µM.
`CN(/N=N/c1ccccc1)c1ccccc1` returned a CC50 above 100 µM.
For `CN(/N=N/c1cccc([N+](=O)[O-])c1)c1ccccc1`, the CC50 amounted to 82 µM.
For the molecule `O=[N+]([O-])c1cccc(/N=N/Nc2cccc([N+](=O)[O-])c2)c1`, the CC50 is above 100 µM.
On the same count and under the same terms, the result for `CN(C)CCCNc1ccc(/N=N/c2cc(F)ccc2F)cc1` reads 59 µM.

For a further data set, the system named is Coxsackievirus B2. Briefly: Antiviral activity against Coxsackie virus type B2 virus infected in african green monkey Vero-76 cells after 3 days by plaque reduction assay. The class given is functional, organism-based. Particulars: Enterovirus B, Vero 76, 72 h. In a few lines: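 Vero 76 cells seeded at 2 × 10^5 cells/well, grown overnight to confluence at 37 °C in 5% CO2, then infected at 50–100 PFU/well. Unadsorbed virus removed. Overlay of DMEM with 1% inactivated FCS and 0.75% methylcellulose, with or without serial compound dilutions. After 3 days at 37 °C, fixed and stained with crystal violet in PBS/50% ethanol; plaques counted. EC50 is the concentration reducing plaque number by 50%.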
Regarding `O=[N+]([O-])c1cccc(/N=N/Nc2ccccc2)c1`, the EC50 is above 33 µM.
`Cc1c(/N=N/c2ccccc2)ccc(NC[C@@H]2CCCN3CCCC[C@H]23)c1C` returned a concentration giving a half-maximal response (EC50) above 60 µM.
On the same count and under the same terms, the result for `CN(/N=N/c1ccccc1)c1ccccc1` reads above 50 µM.
Still for that read-out and setting: to `CN(/N=N/c1cccc([N+](=O)[O-])c1)c1ccccc1` belongs above 100 µM.
On the same count and under the same terms, the result for `O=[N+]([O-])c1cccc(/N=N/Nc2cccc([N+](=O)[O-])c2)c1` reads above 100 µM; that for `CN(C)CCCNc1ccc(/N=N/c2cc(F)ccc2F)cc1`, above 30 µM.

In another data set the test system is Mammalian orthoreovirus 1. Briefly: Antiviral activity against Reovirus-1 infected in BHK-21 cells assessed as inhibition of virus-induced cytopathicity after 3 to 4 days by MTT assay. Particulars: Mammalian orthoreovirus 1, BHK-21. The class given is functional, organism-based. In a few lines: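 BHK-21 cells seeded at 5 × 10^4 cells/well, grown overnight to confluent monolayers at 37 °C in 5% CO2, then infected at m.o.i. 0.01 in serum-free medium. One hour later, MEM Earle's with 1% final inactivated FCS added, with or without serial compound dilutions. Viability read by MTT after 3–4 days at 37 °C. EC50 is the concentration giving 50% protection from cytopathogenicity.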
For the molecule `O=[N+]([O-])c1cccc(/N=N/Nc2ccccc2)c1`, the EC50 was above 38 µM.
On the same count and under the same terms, the result for `Cc1c(/N=N/c2ccccc2)ccc(NC[C@@H]2CCCN3CCCC[C@H]23)c1C` reads above 47 µM.
Turning to `CN(/N=N/c1ccccc1)c1ccccc1`, the EC50 was above 100 µM.
The same measure, in the same setting: to `CN(/N=N/c1cccc([N+](=O)[O-])c1)c1ccccc1` belongs 33 µM; to `O=[N+]([O-])c1cccc(/N=N/Nc2cccc([N+](=O)[O-])c2)c1`, above 100 µM.
The same measure, in the same setting: to `CN(C)CCCNc1ccc(/N=N/c2cc(F)ccc2F)cc1` belongs above 33 µM.

A further data set has as its system MT4. Briefly: Cytotoxicity against human MT4 cells after 96 hrs by MTT assay. The class given is cell-based. The following applies: mt4, 96 h. In a few lines: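 Exponentially growing mock-infected MT-4 seeded at 1 × 10^5 cells/mL in RPMI-1640 with 10% FCS, penicillin and streptomycin. Incubated with or without serial compound dilutions at 37 °C, 5% CO2. Viability by MTT after 96 h. CC50 = concentration reducing viability 50%.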
Regarding `O=[N+]([O-])c1cccc(/N=N/Nc2ccccc2)c1`, the midpoint of cytotoxicity, the CC50, lay at 40 µM.
The same measure, in the same setting: the result for `Cc1c(/N=N/c2ccccc2)ccc(NC[C@@H]2CCCN3CCCC[C@H]23)c1C` reads 31 µM; that for `CN(/N=N/c1ccccc1)c1ccccc1`, 55 µM; that for `CN(/N=N/c1cccc([N+](=O)[O-])c1)c1ccccc1`, above 100 µM.
Same read-out and setting: to `O=[N+]([O-])c1cccc(/N=N/Nc2cccc([N+](=O)[O-])c2)c1` belongs above 100 µM; to `CN(C)CCCNc1ccc(/N=N/c2cc(F)ccc2F)cc1`, 16 µM.

Another data set concerns Respiratory syncytial virus. The data set is described as follows: Antiviral activity against Respiratory syncytial virus A2 infected in Vero-76 cells after 5 days by plaque reduction assay. The following applies: human respiratory syncytial virus, A2, Vero 76, 120 h. The class given is functional, organism-based.
Consider `O=[N+]([O-])c1cccc(/N=N/Nc2ccccc2)c1`, for which the EC50 was above 33 µM.
On the same count and under the same terms, the result for `Cc1c(/N=N/c2ccccc2)ccc(NC[C@@H]2CCCN3CCCC[C@H]23)c1C` reads above 60 µM; that for `CN(/N=N/c1ccccc1)c1ccccc1`, 20 µM; that for `CN(/N=N/c1cccc([N+](=O)[O-])c1)c1ccccc1`, 15 µM.
Still for that read-out and setting: the result for `O=[N+]([O-])c1cccc(/N=N/Nc2cccc([N+](=O)[O-])c2)c1` reads above 100 µM; that for `CN(C)CCCNc1ccc(/N=N/c2cc(F)ccc2F)cc1`, above 30 µM.

The next data set deals with Yellow fever virus. Briefly: Antiviral activity against Yellow fever virus infected in BHK-21 cells assessed as inhibition of virus-induced cytopathicity after 3 to 4 days by MTT assay. The class given is functional, organism-based.
Conditions: not given
`O=[N+]([O-])c1cccc(/N=N/Nc2ccccc2)c1`: the EC50 is above 38 µM.
Same read-out and setting: to `Cc1c(/N=N/c2ccccc2)ccc(NC[C@@H]2CCCN3CCCC[C@H]23)c1C` belongs 9 µM.
For `CN(/N=N/c1ccccc1)c1ccccc1`, the EC50 was above 100 µM.
The same measure, in the same setting: the result for `CN(/N=N/c1cccc([N+](=O)[O-])c1)c1ccccc1` reads above 100 µM; that for `O=[N+]([O-])c1cccc(/N=N/Nc2cccc([N+](=O)[O-])c2)c1`, above 100 µM; that for `CN(C)CCCNc1ccc(/N=N/c2cc(F)ccc2F)cc1`, 12 µM.

System in another data set: not listed separately
Briefly: Cytotoxicity against hamster BHK21 cells assessed as reduction in cell viability after 48 to 96 hrs by MTT assay. The following applies: bhk-21. The class given is cell-based, Mesocricetus auratus, BHK-21. In a few lines: as §1
In the case of `O=[N+]([O-])c1cccc(/N=N/Nc2ccccc2)c1`, the CC50 was 38 µM.
Take `Cc1c(/N=N/c2ccccc2)ccc(NC[C@@H]2CCCN3CCCC[C@H]23)c1C`: the cytotoxic concentration (CC50) stood at 47 µM.
Same read-out and setting: the result for `CN(/N=N/c1ccccc1)c1ccccc1` reads above 100 µM.
The same measure, in the same setting: the result for `CN(/N=N/c1cccc([N+](=O)[O-])c1)c1ccccc1` reads above 100 µM; that for `O=[N+]([O-])c1cccc(/N=N/Nc2cccc([N+](=O)[O-])c2)c1`, above 100 µM.
`CN(C)CCCNc1ccc(/N=N/c2cc(F)ccc2F)cc1`: the CC50 stood at 33 µM.

In a further data set the test system is Human alphaherpesvirus 1. Briefly: Antiviral activity against HSV1 infected in Vero-76 cells after 3 days by plaque reduction assay. The class given is functional, organism-based. Particulars: Human alphaherpesvirus 1, Vero 76, 72 h.
The molecule `O=[N+]([O-])c1cccc(/N=N/Nc2ccccc2)c1` yielded an EC50 above 33 µM.
As for `Cc1c(/N=N/c2ccccc2)ccc(NC[C@@H]2CCCN3CCCC[C@H]23)c1C`, the concentration for a half-maximal effect (EC50) is above 60 µM.
Take `CN(/N=N/c1ccccc1)c1ccccc1`: the EC50 was above 50 µM.
On the same count and under the same terms, to `CN(/N=N/c1cccc([N+](=O)[O-])c1)c1ccccc1` belongs above 100 µM; to `O=[N+]([O-])c1cccc(/N=N/Nc2cccc([N+](=O)[O-])c2)c1`, above 100 µM; to `CN(C)CCCNc1ccc(/N=N/c2cc(F)ccc2F)cc1`, 12 µM.

The subject of the next data set is Poliovirus 1. Briefly: Antiviral activity against Human poliovirus 1 strain Sabin after 2 days by plaque reduction assay.
Conditions: not given
The format is functional.
`Cc1c(/N=N/c2ccccc2)ccc(NC[C@@H]2CCCN3CCCC[C@H]23)c1C`: the outcome was inactive.
With `CN(C)CCCNc1ccc(/N=N/c2cc(F)ccc2F)cc1`, the result was inactive.

Staying with this data set, now noted: Enterovirus C, 48 h.
`O=[N+]([O-])c1cccc(/N=N/Nc2ccccc2)c1`: the EC50 is above 33 µM.
Same read-out and setting: to `CN(/N=N/c1ccccc1)c1ccccc1` belongs above 50 µM; to `CN(/N=N/c1cccc([N+](=O)[O-])c1)c1ccccc1`, 29 µM; to `O=[N+]([O-])c1cccc(/N=N/Nc2cccc([N+](=O)[O-])c2)c1`, above 100 µM.

Another data set concerns Vero. Briefly: Cytotoxicity against african green monkey Vero 76 cells by crystal violet staining. The format is cell-based. Particulars: chlorocebus sabaeus, vero. In a few lines: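 Mock-infected Vero 76 seeded at 4 × 10^5 cells/mL, run in parallel with plaque assays, with or without serial compound dilutions. Cell number of monolayers determined by crystal violet staining. CC50 = concentration reducing viable cell number 50%.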
Molecule `O=[N+]([O-])c1cccc(/N=N/Nc2ccccc2)c1` yielded a CC50 of 33 µM.
On the same count and under the same terms, the result for `Cc1c(/N=N/c2ccccc2)ccc(NC[C@@H]2CCCN3CCCC[C@H]23)c1C` reads 60 µM; that for `CN(/N=N/c1ccccc1)c1ccccc1`, 50 µM.
On the same count and under the same terms, to `CN(/N=N/c1cccc([N+](=O)[O-])c1)c1ccccc1` belongs above 100 µM; to `O=[N+]([O-])c1cccc(/N=N/Nc2cccc([N+](=O)[O-])c2)c1`, above 100 µM.
On the same count and under the same terms, to `CN(C)CCCNc1ccc(/N=N/c2cc(F)ccc2F)cc1` belongs 30 µM.

For another data set, the system named is Vesicular stomatitis virus. Briefly: Antiviral activity against Vesicular stomatitis virus after 2 days by plaque reduction assay.
Conditions: not given
The format is functional, organism-based.
Take `O=[N+]([O-])c1cccc(/N=N/Nc2ccccc2)c1`: the result was inactive.
Still for that read-out and setting: to `Cc1c(/N=N/c2ccccc2)ccc(NC[C@@H]2CCCN3CCCC[C@H]23)c1C` belongs “inactive”.
Consider `CN(/N=N/c1ccccc1)c1ccccc1`, for which the outcome was inactive.
The same measure, in the same setting: to `CN(/N=N/c1cccc([N+](=O)[O-])c1)c1ccccc1` belongs “inactive”; to `O=[N+]([O-])c1cccc(/N=N/Nc2cccc([N+](=O)[O-])c2)c1`, “inactive”.
On the same count and under the same terms, to `CN(C)CCCNc1ccc(/N=N/c2cc(F)ccc2F)cc1` belongs “inactive”.
